Assay results published in PubChem BioAssay AID504383 (The Scripps Research Institute Molecular Screening Center, 2011).
In all, about 2,500 compounds went through this assay and about 1,200 (48%) were called active. The set was probably picked from earlier hits. The list shows a part of the results. A number with no mark means an inactive call.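 Rule for the calls: active = mean activation above the low control average plus 3 SD, as set in the primary screen (cut at about 12% in these data); inactive = the rest.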

target: Troponin I, cardiac muscle (Homo sapiens) + Troponin T, cardiac muscle (Homo sapiens) + Troponin C, slow skeletal and cardiac muscles (Homo sapiens) (UniProt P19429+P45379+P63316); test: cardiac RTF calcium sensitivity activators, confirmation, biochemical, IANBD-TnC fluorescence, triplicate (AID 504383); settings: IANBD-labeled cardiac RTF, Ca2+ sensitivity fluorescence; at 7.2 µM; hits give high values; scaled from EC20 to saturating calcium; tested at EC20 calcium, 0.472 mM;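 note: 0% = DMSO at 0.472 mM calcium and 100% = DMSO at 2.9 mM calcium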
How it was run: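 Assay system: labelled regulated thin filaments / Timing: 15 min at 25 °C / Detection: fluorescence intensity of labelled filaments / Measure: fluorescence gain scaled between EC20 and EC100 calcium controls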

SMILES | activation
COc1ccc(/C=N/NC(=O)Cn2c(Cc3ccc(OC)c(OC)c3)nc3ccccc32)cc1 | 15% (active)
CC1(C(=O)Nc2nnc(SCc3ccccc3)s2)Cc2ccccc2C(=O)O1 (stereo not drawn) | 22.1% (active)
CCC(/C=C1\Oc2ccc(OC)cc2N1C)=C\c1sc2ccccc2[n+]1CCCS(=O)(=O)[O-] | 33.2% (active)
Cc1ccc(S(=O)(=O)Nc2nc3ccccc3nc2NCc2ccco2)cc1 | 23.7% (active)
O=C(c1ccccc1)N1CCN(CC#CC2(O)CCCCC2)CC1 | 8.87%
CN(C)c1ccc(/C=C2\SC(=O)N(CC(O)Cn3c4ccccc4c4ccccc43)C2=O)cc1 (stereo not drawn) | 14.3% (active)
CN(C)c1ccc(/C=C2\N=C(C(C)(C)C)OC2=O)cc1 | 7.46%
CC(C)c1nnc(N2C(=O)C(O)=C(C(=O)c3cccs3)C2c2ccccc2)s1 (stereo not drawn) | 7.93%
O=C(c1ccccn1)N(Cc1cccs1)C1(C(=O)NC2CCCCC2)CCCCC1 | 1.46%
Cc1ncc(CO)c2cc(-c3nnc(Nc4ccc5c(c4)OCO5)s3)c(=O)oc12 | 70% (active)
N#Cc1c(NC(=O)/C=C/C(=O)O)sc2c1CCN(Cc1ccccc1)C2 | 13.4% (active)
O=C(N/C(=C/c1cn(-c2ccccc2)nc1-c1ccccc1)C(=O)N1CCOCC1)c1ccc(Cl)cc1Cl | 12.7% (active)
CCCc1cc(=O)[nH]c(SCC)n1 | 11.7% (active)
COc1ccc(N=C2NC(=O)S/C2=C\c2ccc(N(C)C)cc2)cc1 | 54.9% (active)
C/C(=N/NC(=O)c1ccncc1)c1cc2ccc(O)cc2oc1=O | 4.52%
O=S(=O)(Nc1nc2ccccc2nc1NCCO)c1cccc(Cl)c1 | 233% (active)
CCOC(=O)/C(=C\c1c[nH]c2ccccc12)NC(C)=O | 31.7% (active)
O=c1[nH]ncc2c3ccccc3n(Cc3cccc(Cl)c3)c12 | -2.41%
CC1CCN(c2ccc3c(c2)S(=O)(=O)c2cccc(C(=O)NCc4cccc(F)c4)c2C3=O)CC1 | 8.22%
O=C(Nc1ccc(Cl)c(Cl)c1)Nc1ccc([N+](=O)[O-])cn1 | 28.5% (active)

SMILES | activation
CCN1/C(=C\c2ccc3cc(C)ccc3[n+]2CC)Sc2cc(C)c(C)cc21 | 6.91%
O=C(CCSc1nnc(-c2ccco2)o1)Nc1ccccc1 | 69% (active)
COc1ccc(CNc2nn[nH]n2)cc1OC | 18.4% (active)
CCCc1ccc(OCc2ccc(C(=O)NN)o2)c(OC)c1 | 7.64%
N#Cc1ccccc1OCC(=O)OCC(=O)c1ccc2c(c1)NC(=O)CO2 | 21.9% (active)
Cc1ccc(S(=O)(=O)N2CC(C(=O)O)=CC[C@H]2c2ccc(Cl)cc2)cc1 | 4.74%
Clc1ccccc1N=Nc1ccccn1 | 9.89%
COc1ccc(/C=C2\SC(c3ccc(C)cc3)=NC2=O)cc1OC | 12.9% (active)
O=C(O)CCC(=O)Nc1cc(C(F)(F)F)cc(C(F)(F)F)c1 | 30.5% (active)
N#Cc1cc(C(=O)c2cc(F)ccc2O)cn(-c2nccs2)c1=O | 9.61%
C/C(=N/NC(=O)c1cc(C)[nH]n1)c1ccco1 | 14.3% (active)
O=C(COC(=O)c1ccc(S(=O)(=O)N2CCCC2)cc1)NCc1ccco1 | 11.6% (active)
CCc1ccc(C(=O)NNc2ccccc2F)cc1 | 7.76%
Cc1onc(-c2ccccc2)c1C(=O)Nc1nc(-c2cc(F)ccc2F)cs1 | -0.1%
COC(=O)c1cc(N2CCN(C)CC2)nc2ccccc12 | 9.59%
O=C(Nn1cnnc1)c1cc([N+](=O)[O-])cc([N+](=O)[O-])c1 | 11.3%
CC1CCC(C(C)C)C(OC(=O)Cn2c(-c3ccccc3)[n+](C)c3ccccc32)C1 (stereo not drawn) | 10.7%
CC(=NNC(=O)c1ccncc1)c1ccc2ccccc2c1O | 6.88%
O=C1c2ccccc2-c2c1cccc2C(=O)N1CCCCCC1 | 9.57%
O=C(Nc1nccs1)C1CCN(S(=O)(=O)c2ccccc2)CC1 | 1030% (active)

SMILES | activation
Cc1ccc(/C=C/C(=O)Nc2cccc3cccnc23)o1 | 20.6% (active)
CCc1cc(=O)n2c([nH]c3ccccc32)c1C#N | 3.83%
Cc1ccc([N+](=O)[O-])c(OCCCN2C(=O)NC(C)(C)C2=O)c1 | 11%
Cc1ccc(C(C(=O)NC(C)(C)C)N(C(=O)c2csnn2)C2CC2)cc1 (stereo not drawn) | 100% (active)
COc1cc(/C=C2\SC(=O)NC2=O)ccc1Oc1ccc([N+](=O)[O-])cn1 | 81% (active)
CCOc1ccccc1C=NNC(=O)CCCCC(=O)NN=Cc1ccccc1OCC | 6.22%
CCOC(=O)C1CCCN(C2=NC(=O)/C(=C/c3ccc(O)c(OC)c3)S2)C1 (stereo not drawn) | -0.88%
Nc1ccc(-c2c3ccc(=O)cc-3oc3cc(O)ccc23)cc1C(=O)O | 4.67%
O=C(c1ccccc1)[C@@H]1[C@@H]2C(=O)N(c3ccc(F)cc3)C(=O)[C@@H]2C2CCCN21 (stereo partly drawn) | 22.7% (active)
NC(=O)NC(Cc1ccccc1)C(=O)NCC1(N2CCCCC2)CCCCC1 (stereo not drawn) | 9.4%
COc1ncnc2c1N=C1CC(C)(C)CC(N)=C1S2 | 70.2% (active)
CCCn1c(CN2CCN(C(=O)OCC)CC2)nc2cc(NC(=O)CC)ccc21 | 8.96%
CCOc1ccc2ccccc2c1CNCCN1CCOCC1 | 27% (active)
CC(=O)c1ccc(S(=O)(=O)Nc2ccc(C(=O)N3CCC3)cc2)cc1 | 1.58%
COc1ccc(NC(=O)CC2C(=O)N(Cc3ccco3)C(=S)N2C(C)C)cc1 (stereo not drawn) | 41.6% (active)
Cc1c2ccccc2nc2c(F)c(NCCO)c(F)c(F)c12 | 159% (active)
CCOC(=O)c1nc2cc3n(c(CC(C)C)c-2c1C)CC(C)=C3C | 1.31%
COc1ccc(C2C(C(C)=O)=C(C)N=c3s/c(=C\c4cc(C)n(C)c4C)c(=O)n32)c(OC)c1 (stereo not drawn) | 15% (active)
